bIAP inh: bovine intestinal alkaline phosphatase inhibitors, primary screen, selectivity assay for TNAP inhibitor project, biochemical, bovine IAP, CDP-star luminescence | alkaline phosphatase, intestinal [Bos taurus] | AID 1019, 2008 | 190,000 tested, under 10 active | purified bovine IAP, 30 min | inhibition, % at 20 µM;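 active means over 50% inhibition of intestinal alkaline phosphatase at 20 µM in the single-dose screen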
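Incubation: 30 min reaction at room temperature / Material: purified bovine intestinal alkaline phosphatase (IAP) enzyme / Input: enzyme at 1/65,000,000 dilution / Dosing: 20 µM single dose / Signal: CDP-star luminescence signal / Reagent: CDP-star chemiluminescent phosphatase substrate, 30 µM final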
hIAP activ: human IAP activators, primary screen, biochemical, luminescence, uHTS; 330,000 tested, 0.16% active; purified human IAP, CDP-Star luminescence, 30 min; hits give high values; 1 = vehicle-only enzyme, 0 = enzyme-free background; AID 2524, 2010; Intestinal-type alkaline phosphatase (Homo sapiens), P09923; activation factor at 10 µM;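 active means activation factor of the enzyme at least 2-fold when tested at 20 µM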
Target sequence (P09923 whole entry, looked up): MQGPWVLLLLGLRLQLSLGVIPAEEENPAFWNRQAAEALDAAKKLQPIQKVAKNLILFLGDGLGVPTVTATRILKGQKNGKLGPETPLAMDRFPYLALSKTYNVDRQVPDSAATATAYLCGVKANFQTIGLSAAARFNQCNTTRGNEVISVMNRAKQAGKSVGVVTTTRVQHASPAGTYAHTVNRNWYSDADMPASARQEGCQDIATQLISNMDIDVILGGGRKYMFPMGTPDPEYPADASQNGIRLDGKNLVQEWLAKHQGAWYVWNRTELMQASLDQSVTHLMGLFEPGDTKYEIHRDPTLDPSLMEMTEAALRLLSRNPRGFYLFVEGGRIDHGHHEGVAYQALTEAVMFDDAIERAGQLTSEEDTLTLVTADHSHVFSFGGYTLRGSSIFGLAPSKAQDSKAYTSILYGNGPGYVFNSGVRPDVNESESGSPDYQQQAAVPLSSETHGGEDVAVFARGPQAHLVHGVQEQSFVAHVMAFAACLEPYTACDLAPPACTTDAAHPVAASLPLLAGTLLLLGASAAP
bIAP activator: bovine intestinal alkaline phosphatase activators, primary screen, biochemical, bovine IAP, CDP-star luminescence; AID 1016, 2008; activation factor at 20 µM; alkaline phosphatase, intestinal [Bos taurus]; purified bovine IAP, 30 min; hits give high values; fold of DMSO-control signal, blank-subtracted; 200,000 tested, 0.17% active;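 active means activation factor of 2 or more at 20 µM, a signal rise over negative controls twice the positive control's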
mIAP block: inhibitors of mouse IAP, primary screen, biochemical, luminescence, uHTS. intestinal alkaline phosphatase [Mus musculus]. purified mouse IAP, CDP-Star luminescence, 30 min. inhibition, % at 10 µM. 330,000 tested, 0.2% active. AID 2806, 2010;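 active means inhibition of at least 40% at 10 µM in the primary screen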;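 further: plate controls were DMSO with enzyme for no effect and no enzyme wells for full effect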
hIAP inh: human IAP inhibitors, primary screen, biochemical, luminescence, uHTS | 330,000 tested, 0.12% active | purified IAP, CDP-Star luminescence, 30 min | inhibition, % at 10 µM;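 active means inhibition reaching a set limit with compound at 10 µM in the primary screen, cut at about 35% in these data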;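 further: plate controls were DMSO wells with enzyme for no effect and no-enzyme buffer wells for full effect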
mIAP act: activators of mouse IAP, primary screen, biochemical, luminescence, uHTS; 330,000 tested, 0.24% active; intestinal alkaline phosphatase [Mus musculus]; muIAP, CDP-Star luminescence, 30 min; hits give high values; 1 = vehicle-only enzyme signal, 0 = enzyme-free wells; AID 2805, 2010; activation factor at 10 µM;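 active means activation factor of at least 2 at 20 µM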
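Assay system: mouse IAP enzyme; Reagent: CDP-Star chemiluminescent phosphatase substrate; Compound: DMSO-dissolved test compounds; Incubation: 30 min, room temperature; Technique: luminescence from enzymatic CDP-Star hydrolysis; Controls: DMSO-only wells and no-enzyme negative control.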
An asterisk follows results filed as active; i = inactive; . = not tested or not shown. Compounds with a hit are over-represented: about 0.77% of the library has one in this group of screens.

SMILES | bIAP inh | hIAP activ | bIAP activator | mIAP block | hIAP inh | mIAP act
CCCN(CCC)C(=O)CSc1nc2n[nH]c(C)c2c(=N)n1-c1ccc(OC)cc1 | -190 | 1.1 | 2.9* | -28 | -10 | 1.3
CC(C)c1ccc(OCC(=O)NNC(=S)NC(=O)C2CC2)cc1 | . | 0.96 | . | 13 | 4 | 0.87
Cc1cccc(C)c1NC(=O)NC1CC2CCC(C1)N2Cc1cccs1 (centres undefined) | -12 | 1 | 1.1 | -6 | -1 | 1.1
COc1ccc(C)cc1NC(=O)CCS(=O)(=O)c1cc2c(cc1Cl)NC(=O)CO2 | . | 0.83 | . | -4 | 17 | 1
Cc1nnc(NC(=O)C2CC(=O)N(c3ccc4c(c3)OCCO4)C2)s1 (centres undefined) | . | 1 | . | -1 | -2 | 1
N#CCc1ccc(NC(=O)Nc2cccc(Cl)c2)cc1 | 7 | 1.4 | 0.9 | -176 | -39 | 2.8*
CCCCCOc1ccc(CSCCNC(=S)Nc2ccccc2)cc1 | -6 | 1.7 | 1.1 | -147 | -69 | 2.5*
CC(NC(=O)NC1CCCCC1)C(c1cccs1)N1CCOCC1 (centres undefined) | 12 | 0.87 | 0.9 | -6 | 13 | 1.1
COc1cc(C(=O)COC(=O)c2cccs2)cc(OC)c1OC | . | 1.2 | . | -13 | -24 | 1.1
O=C(NNC(=O)c1cc2ccccc2cc1O)Nc1ccc(Br)cc1 | . | 1.1 | . | 11 | -14 | 0.89
NC(=S)NN=Cc1ccc(-c2ccc(S(=O)(=O)Nc3ncccn3)cc2)o1 | . | 1.2 | . | 42* | -16 | 0.58
Nc1[nH]nc2nc(NCc3ccccc3)c3c(c12)CCN(Cc1ccccc1)C3 | -370 | 1 | 4.7* | -16 | -1 | 1.2
Cc1cc([N+](=O)[O-])cc(/C=N\NC(=O)C2COc3ccccc3O2)c1O (centres undefined) | . | 1.3 | . | 42* | -34 | 0.58
O=C(Nc1ccc(Oc2ccc(NC(=O)Nc3ccccc3Cl)cc2)cc1)Nc1ccccc1Cl | . | 1 | . | -102 | -1 | 2*
Cc1cccc2nc(CSc3nc4ccccc4[nH]3)cn12 | -155 | 0.92 | 2.6* | 10 | 8 | 0.9
Cc1nc2cc(NC(=O)NCc3ccc4c(c3)OCO4)ccc2o1 | 16 | 0.96 | 0.8 | -5 | 4 | 1
COc1ccc2c(c1)CCC(C)N2C(=O)C(=O)c1c[nH]c2ccccc12 (centres undefined) | . | 0.86 | . | 4 | 14 | 0.96
COc1ccc(-c2csc(NC(=S)NC(=O)c3ccccc3)n2)cc1Br | . | 1.2 | . | 10 | -18 | 0.9
O=C(Cn1cnc2c(OCc3ccccc3)ncnc21)N[C@H](CO)Cc1cc2ccccc2[nH]1 | . | 1 | . | 2 | -1 | 0.98
COC(=O)Nc1ccc(S(=O)(=O)Nc2ccc(O)cc2)cc1 | -142 | 1.1 | 2.4* | 12 | -5 | 0.88
Cn1c(CN2CCCC2)nc2cc(NC(=O)Nc3ccccc3)ccc21 | -131 | 0.99 | 2.3* | -26 | 1 | 1.3
O=C1/C(=C\c2cccc(O)c2)SC(=S)N1Cc1ccccc1 | . | 1.1 | . | 21 | -11 | 0.79
O=C(O)c1ccc(NC(=S)NC2CCCCC2)cc1 | 1 | 0.87 | 1 | -3 | 13 | 1
CCOC(=O)/C(C#N)=C/C=C1\C=Cc2ccccc2N1CC | -2 | 0.69 | 1 | 44* | 31 | 0.56
N#CC1=C2SCN(c3ccccc3)CN2C(=O)CC1c1cccs1 (centres undefined) | 6 | 1 | 0.9 | 35 | -2 | 0.65
SMILES | bIAP inh | hIAP activ | bIAP activator | mIAP block | hIAP inh | mIAP act
Cc1cccc(NC2=NC3(CCCCC3)N=C(N)N2)c1C | -167 | 0.95 | 2.7* | -16 | 5 | 1.2
CCCCCCOc1ccc(C(=O)NCCCn2ccnc2)cc1 | -101 | 1.4 | 2* | -17 | -37 | 1.2
Cc1ccccc1NC(=S)NCc1ccc(F)cc1 | . | 1 | . | -7 | 0 | 1.1
CCOc1ccc2[nH]c3c(NCCC(C)C)ncnc3c2c1 | . | 1.6 | . | -122 | -61 | 2.2*
Cc1ccc(C(=O)C(NC(=O)c2ccco2)Nc2sc3c(c2C(N)=O)CCCC3)cc1 (centres undefined) | -263 | 1.1 | 3.6* | 11 | -12 | 0.89
O=C(NCCN1CCOCC1)N1CCOCC1 | 13 | 0.85 | 0.9 | 9 | 15 | 0.91
CC(C)(C)n1nnnc1CN1C2CCC1CC(NC(=O)Nc1ccccc1)C2 (centres undefined) | -121 | 1.1 | 2.2* | -2 | -8 | 1
c1ccc(C2=NNC(c3ccccn3)=NN2)nc1 | . | 1.4 | . | 8 | -37 | 0.92
S=C(NCCCc1ccccc1)Nc1ccccc1Cl | 3 | 1 | 1 | -163 | -4 | 2.6*
O=C(O)c1ccc(-c2nnc(-c3cccc(Br)c3)o2)cc1 | . | 1 | . | 5 | -4 | 0.95
O=S(=O)(c1ccccc1F)N1CCN(Cc2cc3c(cc2Br)OCCO3)CC1 | . | 1 | . | -8 | -3 | 1.1
Cc1nnc(SCC(=O)NCC(=O)Nc2ccc(F)c(F)c2F)n1N | . | 1.1 | . | 6 | -14 | 0.94
O=C(NCCSCc1ccco1)Nc1cc(Cl)cc(Cl)c1 | . | 1.2 | . | -136 | -15 | 2.4*
O=C1C2CCCN2C(=O)N1CCN1CCN(CCO)CC1 (centres undefined) | -173 | 0.98 | 2.7* | -5 | 2 | 1
CC(=O)C1=C(C)NC(SCC(=O)c2cc(Cl)ccc2Cl)=C(C#N)C1c1ccco1 (centres undefined) | 16 | 1.2 | 0.8 | 11 | -18 | 0.89
C#CCOCCOCCOCCNc1nc(N2CCN(C(=O)CCCCCCCCCCNC(=O)[C@H](CCCCN)n3cc(C[C@@H](C)CC)nn3)CC2)nc(N2CCN(C(=O)CCCCCCCCCCNC(=O)[C@H](CCCN=C(N)N)n3cc(C[C@@H](C)CC)nn3)CC2)n1 | . | 1.4 | . | -100 | -35 | 2
CC(C)Cn1c(-c2ccccc2)nc(=S)c2c1CCCC2 | 26 | 1 | 0.7 | 9 | -4 | 0.91
N#C/C(=C/c1ccc(-c2ccc(S(N)(=O)=O)cc2)o1)c1nc2ccccc2s1 | -4 | 0.91 | 1 | 57* | 9 | 0.43

Screens: PubChem BioAssay, Sanford-Burnham Center for Chemical Genomics
